Test results published in ChEMBL document CHEMBL1955834, “Disparate SAR data of griseofulvin analogues for the dermatophytes Trichophyton mentagrophytes, T. rubrum, and MDA-MB-231 cancer cells” (J Med Chem, 2012).
Active and inactive are the calls of the source. The rule behind the calls is not given here.

Legend:
Trichophyton rubrum [1] = experiment: Antifungal activity against Trichophyton rubrum IBT 29284 after 7 days by micro broth dilution method; format: functional, organism-based; conditions: IBT 29284, 168 h
Method in brief: (§1)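 T. rubrum IBT29284 was tested by broth microdilution using a 4-fold dilution series of 10 concentrations from 50 μM down to 0.2 μM, with 1% DMSO. The inoculum followed CLSI M38-A2, set to OD530 0.90–1.5 and diluted 50-fold in RPMI/MOPS at pH 7.00. Incubation was 7 days at 37 °C, read by OD. IC50 came from a variable-slope sigmoidal fit.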

[2] = test system: Trichophyton mentagrophytes; experiment: Antifungal activity against Trichophyton mentagrophytes IBT 2724 after 7 days by micro broth dilution method; format: functional, organism-based; conditions: IBT 2724, 168 h
Method in brief: (§2)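 T. mentagrophytes IBT2724 was tested by broth microdilution using an 8-fold dilution series of 10 concentrations from 50 μM down to 0.4 μM, with 1% DMSO. The inoculum was prepared per CLSI M38-A2, adjusted to OD530 0.90–1.5 and diluted 50-fold in RPMI/MOPS at pH 7.00. Plates ran 7 days at 37 °C with an OD read-out. IC50 came from a variable-slope sigmoidal fit.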

MDA-MB-231 [3] = experiment: Cytotoxicity against human MDA-MB-231 cells assessed as cell viability after 48 hrs by MTT assay; format: functional, cell-based; conditions: MDA-MB-231, 48 h
Method in brief: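 MDA-MB-231 cells were grown in L-15 with 10% FCS at 37 °C and seeded at (2-3) × 10^4 per well. Exposure was 24 and/or 48 h, then MTT for at least 4 h, with absorbance read at 570/630 nm. Each condition had at least 3 replicates, reported as mean ± SD of a representative experiment repeated at least three times.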

[4] = Drug degradation in phosphate buffered saline at pH 7.4 assessed as compound hydrolysis after 48 hrs; format: physicochemical; conditions: read-out: Drug degradation
Method in brief: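 Oximes were held in PBS at pH 7.4 for 48 h, and hydrolysis to the parent ketones was monitored.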

V79 = experiment: Cytotoxicity against Chinese hamster V79 cells; format: functional, cell-based; conditions: Cricetulus griseus
[5] = Cytotoxicity against human SCC114 cells by phenotype-based spindle multipolarity assay; format: functional, cell-based
HeLa = experiment: Cytotoxicity against human HeLa cells; format: functional, cell-based
Trichophyton rubrum [6] = experiment: Antifungal activity against Trichophyton rubrum IBT 29284 at 50 uM after 7 days by micro broth dilution method; format: functional; method in brief: as §1
MDA-MB-231 [7] = experiment: Ratio of griseofulvin IC50 to compound IC50 for human MDA-MB-231 cells; format: functional
[8] = test system: Trichophyton mentagrophytes; experiment: Antifungal activity against Trichophyton mentagrophytes IBT 2724 at 50 uM after 7 days by micro broth dilution method; format: functional; method in brief: as §2

## COc1cc(OC)c2c(c1Cl)O[C@]1(C2=O)C(OCc2ccccc2)=C/C(=N\O)C[C@H]1C
Trichophyton rubrum [1]
  IC50: 7.9 µM
[2]
  IC50: 0.3 µM
MDA-MB-231 [3]
  IC50: 1.4 µM
[4]
  degraded at 48 h: < 5%

## COC1=CC(=O)C[C@@H](C)[C@]12Oc1c(Cl)c(OC)cc(OC)c1C2=O [GRISEOFULVIN]
Trichophyton rubrum [1]
  IC50: 0.38 µM
V79
  IC50: 8 µM
[2]
  IC50: 0.058 µM
[5]
  IC50: 20 µM
MDA-MB-231 [3]
  IC50: 18 µM
HeLa
  IC50: 25 µM

## COC(=O)C1=CC(=O)C=C(OC)[C@]12Oc1c(Cl)c(C)c(Cl)c(O)c1C2=O
Trichophyton rubrum [6]
  inhibition: inactive
MDA-MB-231 [3]
  IC50: 9.9 µM
MDA-MB-231 [7]
  Ratio IC50: 2
[8]
  inhibition: inactive

## CCCOC1=CC(=O)C[C@@H](C)[C@]12Oc1c(Cl)c(OC)cc(OC)c1C2=O
Trichophyton rubrum [1]
  IC50: 0.62 µM
V79
  IC50: 0.7 µM
[2]
  IC50: 0.05 µM
MDA-MB-231 [3]
  IC50: 16 µM

## COC1=C/C(=N\O)C[C@@H](C)[C@]12Oc1c(Cl)c(OC)cc(OC)c1C2=O
Trichophyton rubrum [1]
  IC50: 1.3 µM
[2]
  IC50: 0.19 µM
MDA-MB-231 [3]
  IC50: 12 µM
[4]
  degraded at 48 h: < 5%

## COc1cc(OC)c2c(c1Cl)O[C@]1(C2=O)C(OCc2ccc(COC3=CC(=O)C[C@@H](C)[C@]34Oc3c(Cl)c(OC)cc(OC)c3C4=O)cc2)=CC(=O)C[C@H]1C
Trichophyton rubrum [6]
  inhibition: inactive
MDA-MB-231 [3]
  IC50: 8.5 µM
MDA-MB-231 [7]
  Ratio IC50: 2
[8]
  inhibition: inactive
